Hits are enriched below; roughly 3.4% of the tested compounds scored in any of these assays.
HTR2A ag – agonists of mouse serotonin 5-HT2A receptor (HTR2A). P35363. CHO-K1 mHTR2A beta-arrestin complementation, luminescence; percent of 30 µM serotonin response. activation, % at 7.6 µM. hit rate 0.66% among 360,000;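 active = activation above a run cutoff, the mean activation of all tested compounds plus 3 SD, cut at about 14% in these data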;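 note: 0% = plate median of compound wells and 100% = 30 µM serotonin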
ANO1 block – mouse TMEM16A channel inhibition, primary screen; Q8BHY3; HEK293 TMEM16A/YFP iodide influx fluorescence, ionomycin; normalized B-score (activity score, 25-100; higher = stronger inhibition) at 10 µM; hit rate 1.2% among 310,000;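 active = ratio plate-corrected score three or more library SD toward inhibition, starting fluorescence score within five deviations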;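 note: score derived from kinetic fluorescence span divided by baseline fluorescence per well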
Target sequence (Q8BHY3 whole entry, looked up): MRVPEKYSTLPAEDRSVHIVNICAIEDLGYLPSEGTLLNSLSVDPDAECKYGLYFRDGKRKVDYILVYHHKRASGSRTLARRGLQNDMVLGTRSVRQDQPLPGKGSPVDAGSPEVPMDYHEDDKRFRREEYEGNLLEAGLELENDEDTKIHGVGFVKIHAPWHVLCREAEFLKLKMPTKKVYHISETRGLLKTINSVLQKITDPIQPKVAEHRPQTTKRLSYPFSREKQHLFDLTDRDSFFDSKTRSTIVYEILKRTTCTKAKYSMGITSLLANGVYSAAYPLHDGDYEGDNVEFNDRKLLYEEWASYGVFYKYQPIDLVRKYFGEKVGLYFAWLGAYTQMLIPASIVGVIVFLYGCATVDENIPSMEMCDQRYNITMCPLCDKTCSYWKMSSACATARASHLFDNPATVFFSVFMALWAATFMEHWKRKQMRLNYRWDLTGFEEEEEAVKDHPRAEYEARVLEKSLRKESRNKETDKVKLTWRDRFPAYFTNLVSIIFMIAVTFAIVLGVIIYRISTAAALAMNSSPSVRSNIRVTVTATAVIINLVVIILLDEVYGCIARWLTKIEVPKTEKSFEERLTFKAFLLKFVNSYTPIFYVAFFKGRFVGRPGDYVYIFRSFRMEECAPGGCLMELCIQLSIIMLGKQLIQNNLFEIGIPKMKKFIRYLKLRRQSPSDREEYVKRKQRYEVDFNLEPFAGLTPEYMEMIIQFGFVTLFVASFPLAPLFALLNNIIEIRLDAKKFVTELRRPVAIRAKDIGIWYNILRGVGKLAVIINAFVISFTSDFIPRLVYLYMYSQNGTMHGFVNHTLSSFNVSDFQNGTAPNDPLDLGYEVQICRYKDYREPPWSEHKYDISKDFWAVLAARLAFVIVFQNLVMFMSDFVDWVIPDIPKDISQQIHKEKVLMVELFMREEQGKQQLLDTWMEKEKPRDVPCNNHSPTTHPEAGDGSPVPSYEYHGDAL
MC4R antagonist – antagonists of human melanocortin 4 receptor (MC4R); P32245; MC4R-expressing cells, MTII-stimulated cAMP, LANCE TR-FRET; inhibition, % at 6.5 µM; hit rate 0.48% among 360,000; AID 540295;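 active = inhibition above its plate's cutoff, the mean of tested wells on that plate plus 3 SD, cut at about 29% in these data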;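 note: 0% = Melanotan II alone and 100% = Melanotan II plus saturating MCL0020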
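System: U2OS cells stably expressing human melanocortin 4 receptor (MC4R). Reagent: Melanotan II challenge after compound preincubation. Doses: 6.5 µM. Times: 30-min compound, 1-h challenge, 1-h detection, room temperature. Measured by: TR-FRET with Eu-cAMP and labeled anti-cAMP, 671 nm. Replicates: singlicate.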
TMEM16A act – activates or potentiates the mouse TMEM16A chloride channel. Q8BHY3. HEK293 TMEM16A/YFP-H148Q/I152L, iodide quench fluorescence; stronger effect = lower value. B-score at 10 µM. hit rate 0.3% among 340,000;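 active = fluorescence-ratio B-score plate-corrected deviation score at least 3 library SD below zero, with starting fluorescence score within 5 deviations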;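 note: channel opened by trigger with iodide after compound preincubation; score built on the fluorescence ratio of max minus min over baseline; more negative score means more quench and so TMEM16A activation or potentiation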
MC4R ag barr – activates human MC4R beta-arrestin recruitment. P32245. activation, % at 8.9 µM. hit rate 0.98% among 360,000. U2OS MC4R beta-arrestin complementation, luminescence; percent of melanotan II response, DMSO zero;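 active = activation above a per-plate cutoff, the mean activation of sample wells on that plate plus 3 SD, cut at about 8% in these data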
MIN6 prolif-1 – inducers of beta-cell replication in MIN6 cells | proliferation, % at 10 µM | MIN6 cells proliferation, ATPlite luminescence, 48 h; cells starved in 0.2% serum; 100% = growth in 10% serum | hit rate 0.29% among 330,000 | AID 2380;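 active = compounds whose signal lies at least 3.5 SD above the mean of all wells on their plate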;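 note: 0% = DMSO-treated cells in low-serum medium and 100% = 10% serum control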
MIN6 prolif-2 – confirmation of inducers of beta-cell replication in MIN6 cells | 920 tested, under 10 active | AID 463095 | shares compounds with MIN6 prolif-1 | MIN6 beta-cell proliferation, ATPlite luminescence, 48 h; cells kept in 0.2% serum; scaled between 0.2% and 10% serum | proliferation increase, % at 50 µM;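 active = proliferation increase above 40% at any of the four tested concentrations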
* hit, by the source's call.

How did O=C(COc1ccccc1)Nc1nc(-c2ccc(S(=O)(=O)N3CCOCC3)cc2)cs1 do in these assays?
HTR2A ag: 3; ANO1 block: inactive; MC4R antagonist: -4; TMEM16A act: inactive; MC4R ag barr: -2; MIN6 prolif-1: -2

What do the screens show for `CCn1c(C)nc2cc(C(=O)N/N=C/c3ccc(OC)cc3)ccc21`?
HTR2A ag: 4; ANO1 block: inactive; MC4R antagonist: -10; TMEM16A act: inactive; MC4R ag barr: 4; MIN6 prolif-1: 7.8*; MIN6 prolif-2: 3

Results for NCCCCCNC(=O)c1[nH]cnc1C(=O)N[C@@H](Cc1ccccc1)C(=O)OCc1ccccc1 ?
HTR2A ag: -15; MC4R antagonist: -6; TMEM16A act: inactive; MC4R ag barr: -1; MIN6 prolif-1: -2

What do the screens show for `COc1cccc(CNC(=O)COC(=O)c2ccc(Cl)s2)c1`?
HTR2A ag: -1; MC4R antagonist: 5; TMEM16A act: inactive; MC4R ag barr: 0; MIN6 prolif-1: -5

Results for CC(C)Nc1nc(NC(C)(C)C)nc(Oc2ccc(=O)n(-c3ccccc3)n2)n1 ?
HTR2A ag: -2; ANO1 block: inactive; MC4R antagonist: 3; TMEM16A act: inactive; MC4R ag barr: 0; MIN6 prolif-1: 7.5*; MIN6 prolif-2: -6

What do the screens show for `Clc1ccccc1N1CCN(c2ncnc3nc[nH]c23)CC1`?
HTR2A ag: -3; ANO1 block: inactive; MC4R antagonist: 2; TMEM16A act: inactive; MC4R ag barr: 2; MIN6 prolif-1: 13*; MIN6 prolif-2: 1

How did O=C1NC(c2ccc(Br)cc2)Oc2ccccc21 (stereo unspecified) do in these assays?
HTR2A ag: -1; ANO1 block: inactive; MC4R antagonist: 6; TMEM16A act: inactive; MC4R ag barr: -3; MIN6 prolif-1: 6.4*; MIN6 prolif-2: -2

How did NS(=O)(=O)c1ccc(CNC(=O)c2cc(=O)[nH]c3ccccc23)cc1 do in these assays?
HTR2A ag: 6; ANO1 block: inactive; MC4R antagonist: -3; TMEM16A act: inactive; MC4R ag barr: 0; MIN6 prolif-1: 6.5*; MIN6 prolif-2: 0

What do the screens show for `COCCN(Cc1cc2ccc(C)cc2[nH]c1=O)S(=O)(=O)c1ccccc1`?
HTR2A ag: -7; ANO1 block: inactive; MC4R antagonist: 5; TMEM16A act: inactive; MC4R ag barr: 1; MIN6 prolif-1: 9.1*; MIN6 prolif-2: -1

How did O=C(c1ccccc1)N1CCCC(c2ccc(Cl)cc2)=N1 do in these assays?
HTR2A ag: -9; ANO1 block: inactive; MC4R antagonist: -1; TMEM16A act: inactive; MC4R ag barr: 1; MIN6 prolif-1: 5.4*; MIN6 prolif-2: -6

How did CCCCN(C)c1c(C)nc2ccc(C(=O)N(C)Cc3ccco3)cn12 do in these assays?
HTR2A ag: 1; MC4R antagonist: 2; MC4R ag barr: -1

What do the screens show for `O=C(Nc1ccc(Cl)c(Cl)c1)Nc1ccccc1C(=O)O`?
HTR2A ag: 0; ANO1 block: inactive; MC4R antagonist: 20; TMEM16A act: inactive; MC4R ag barr: -5; MIN6 prolif-1: -2

How did CCS(=O)(=O)Nc1cccc(C2=NN(S(=O)(=O)CC)C(c3cccs3)C2)c1 (stereo unspecified) do in these assays?
HTR2A ag: -6; ANO1 block: inactive; MC4R antagonist: 16; TMEM16A act: inactive; MC4R ag barr: -3; MIN6 prolif-1: -1

What do the screens show for `CCC(=O)Nc1ccc(NC(=S)NC(=O)c2cc3ccccc3o2)cc1`?
HTR2A ag: -2; ANO1 block: inactive; MC4R antagonist: 7; TMEM16A act: inactive; MC4R ag barr: 0; MIN6 prolif-1: 0.0*; MIN6 prolif-2: -1

How did COc1ccc(S(=O)(=O)N(CCC(N)=O)Cc2ccco2)cc1OC do in these assays?
HTR2A ag: -4; ANO1 block: inactive; MC4R antagonist: 1; TMEM16A act: inactive; MC4R ag barr: 1; MIN6 prolif-1: -3

Results for CCOC(=O)Cc1cc(=O)n2[nH]c(-c3ccccc3)c(-c3ccccc3)c2n1 ?
HTR2A ag: 2; ANO1 block: inactive; MC4R antagonist: 18; TMEM16A act: inactive; MC4R ag barr: 0; MIN6 prolif-1: -4

What do the screens show for `CS(=O)(=O)Nc1cccc(NC(=O)c2cccc3c(-c4ccc(F)c(F)c4)coc23)c1`?
HTR2A ag: -1; MC4R antagonist: 12; MC4R ag barr: -1

What do the screens show for `CCC[C@@H](O)c1cc2cc(OC)c(OC)cc2c(=O)o1`?
HTR2A ag: -3; MC4R antagonist: 0; TMEM16A act: inactive; MC4R ag barr: 0; MIN6 prolif-1: 12*; MIN6 prolif-2: -6

What do the screens show for `CC(Sc1nnc2c(n1)[nH]c1ccccc12)C(=O)NC1CCCCC1` (stereo unspecified)?
HTR2A ag: 2; ANO1 block: inactive; MC4R antagonist: 7; TMEM16A act: inactive; MC4R ag barr: 0; MIN6 prolif-1: 0

What do the screens show for `CC(=O)c1c(C)nc2cc(Cl)ccc2c1N`?
HTR2A ag: 0; ANO1 block: inactive; MC4R antagonist: -3; TMEM16A act: inactive; MC4R ag barr: -1; MIN6 prolif-1: 5.5*; MIN6 prolif-2: 6

What do the screens show for `Cc1ccccc1NC(=O)CSc1nnc(C)c2ccccc12`?
HTR2A ag: 0; ANO1 block: inactive; MC4R antagonist: 11; TMEM16A act: inactive; MC4R ag barr: 0; MIN6 prolif-1: 5.8*; MIN6 prolif-2: 4

How did COc1ccc(CCC(=O)NC2CCC(C)CC2)cc1 (stereo unspecified) do in these assays?
HTR2A ag: 0; ANO1 block: inactive; MC4R antagonist: 5; TMEM16A act: inactive; MC4R ag barr: -1; MIN6 prolif-1: 1

How did CC[C@@H](C)[C@H](NC(=O)OC(C)(C)C)c1nnc(S(=O)(=O)Cc2cc(C)ccc2C)o1 do in these assays?
HTR2A ag: -8; ANO1 block: inactive; MC4R antagonist: 22; TMEM16A act: inactive; MC4R ag barr: -3; MIN6 prolif-1: -7

How did CC1(C)CNC(=O)CC(C)(C)N1O do in these assays?
HTR2A ag: 5; ANO1 block: inactive; MC4R antagonist: 15; TMEM16A act: inactive; MC4R ag barr: -1; MIN6 prolif-1: 6.6*; MIN6 prolif-2: -4

What do the screens show for `COc1cccc(CNC(=O)CN2C(=O)NC(c3ccccc3)(c3ccccc3)C2=O)c1`?
HTR2A ag: 0; MC4R antagonist: 1; TMEM16A act: inactive; MC4R ag barr: -1; MIN6 prolif-1: -2

Compound activity: PubChem BioAssay, several laboratories
